The source made the active and inactive calls. *1 amine or outer side, *2 acyl side, *3 side chain or, on linkers, in order; H or OH if unused. Where a SMILES comes first, the peptide text is derived from it. Bridges are numbered along the chain shown (N, C = ends). [ ]: non-standard residue; d: D form. The star is where a group is joined. βGlc = OC[C@H]1O[C@@H](*)[C@H](O)[C@@H](O)[C@@H]1O; Dmt = Cc1cc(O)cc(C)c1C[C@H](N)C(=O)O; dPen = CC(C)(S)[C@@H](N)C(=O)O; Aic = NC1(C(=O)O)Cc2ccccc2C1; CH2CH2 = C(C[*:2])[*:1]
Assays:
[1] = target: Delta-type opioid receptor (Rattus norvegicus) (UniProt P33533); assay: Agonist activity at rat delta opioid receptor expressed in rat C6 cells assessed as stimulation of [35S]-GTPgammaS binding after 1 hr by GF/C filters relative to control; type: functional, cell-based
How it was run: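 Membranes (10–20 μg protein) from C6 glioma cells stably expressing rat DOPr, incubated 1 h at room temperature in 50 mM Tris-HCl, 100 mM NaCl, 5 mM MgCl2, pH 7.4, with 0.1 nM [35S]GTPγS, 30 μM GDP and varied peptide concentrations. GF/C filtration, scintillation counting. […] At least three assays in duplicate.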

[2] = target: Delta-type opioid receptor (Rattus norvegicus) (UniProt P33533); assay: Antagonist activity at rat delta opioid receptor expressed in rat C6 cells assessed as [35S]-GTPgammaS binding after 1 hr by GF/C filters; type: functional, cell-based
How it was run: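 Membranes (10–20 μg protein/well) from C6 glioma cells stably expressing rat DOPr were incubated 1 h at room temperature in 50 mM Tris-HCl, 100 mM NaCl, 5 mM MgCl2, pH 7.4, with 0.1 nM [35S]GTPγS and 30 μM GDP. Bound label was filtered, washed 10× with cold buffer, and scintillation-counted. Ke was derived by formula using a single peptide concentration. Mean ± SEM, ≥3 assays in duplicate.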

[3] = target: Mu-type opioid receptor (Rattus norvegicus) (UniProt P33535); assay: Agonist activity at rat mu opioid receptor expressed in rat C6 cells assessed as stimulation of [35S]-GTPgammaS binding after 1 hr by GF/C filters relative to control; type: functional, cell-based
How it was run: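 C6 glioma membranes (rat MOPr, stable; 10–20 μg protein) incubated 1 h at room temperature in 50 mM Tris-HCl, 100 mM NaCl, 5 mM MgCl2, pH 7.4, with 0.1 nM [35S]GTPγS, 30 μM GDP and varying peptide concentrations. GF/C filtration, counting. […] EC50 and maximum from nonlinear regression. At least three assays in duplicate.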

[4] = target: Kappa-type opioid receptor (Homo sapiens) (UniProt P41145); assay: Agonist activity at human kappa opioid receptor expressed in rat C6 cells assessed as stimulation of [35S]-GTPgammaS binding after 1 hr by GF/C filters relative to control; type: functional, cell-based
Mus musculus [5] = assay: Antinociceptive effect in C57BL/6 mouse assessed as maximum effect at 10 mg/kg, ip after 30 mins by acute tolerance/warm water tail withdrawal assay; type: functional, organism-based; design: dose 10 mg/kg
How it was run: (§1)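 Separate groups of C57BL/6 mice got ip saline or 10 mg/kg compound after baseline, with 50 °C tail-withdrawal latency (20 s cutoff) at 15, 30, 45, 60 and 90 min. At 90–120 min all mice received 10 mg/kg ip, read at 15, 30, 60 and 90 min. AUC over baseline was computed per mouse and averaged by group; naive and pretreated groups compared by t-test.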

Mus musculus [6] = assay: Antinociceptive effect in C57BL/6 mouse assessed as maximum effect at 10 mg/kg, ip after 90 mins by acute tolerance/warm water tail withdrawal assay; type: functional, organism-based; design: dose 10 mg/kg; how it was run: as §1
Mus musculus [7] = assay: Antinociceptive effect in C57BL/6 mouse assessed as tail withdrawal latency at 10 mg/kg, ip by warm water tail withdrawal assay relative to 20 secs cutoff time; type: functional; details: route intraperitoneal
How it was run: (§2)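 Adult male and female C57BL/6 mice (20–35 g, 8–16 weeks). Saline ip, then baseline latency 30 min later. Cumulative ip doses in saline were given at 30 min intervals, with latency read 30 min after each dose. Tail tip (2–3 cm) placed in 50 °C water; withdrawal or flick latency recorded, 20 s cutoff.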

Mus musculus [8] = assay: Antinociceptive effect in C57BL/6 mouse assessed as maximum effect at 10 mg/kg, ip after 90 mins followed by treated with second dose measured up to 200 mins by acute tolerance/warm water tail withdrawal assay; type: functional, organism-based; design: dose 10 mg/kg; how it was run: as §1
Mus musculus [9] = assay: Antinociceptive effect in C57BL/6 mouse assessed as tail withdrawal latency at 10 mg/kg, ip by warm water tail withdrawal assay in presence of 3.2 mg/kg, ip naltrexone nonselective opioid antagonist; type: functional, organism-based
How it was run: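 C57BL/6 mice, both sexes. Saline or 3.2 mg/kg naltrexone ip 30 min before 10 mg/kg test compound ip, all in saline. Tail-withdrawal latency in 50 °C water (20 s cutoff) read 30 min after pretreatment and 30 min after test injection.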

Mus musculus [10] = species on record: Mus musculus; assay: Antinociceptive effect in C57BL/6 mouse assessed as tail withdrawal latency by warm water tail withdrawal assay relative to 20 secs cutoff time; type: functional, organism-based; how it was run: as §2
Mus musculus [11] = assay: Antinociceptive effect in C57BL/6 mouse assessed as tail withdrawal latency at 10 mg/kg, ip measured between 30 and 60 mins by warm water tail withdrawal assay relative to 20 secs cutoff time; type: functional, organism-based; design: dose 10 mg/kg

Chain of Kappa-type opioid receptor (Homo sapiens) (P41145 whole entry): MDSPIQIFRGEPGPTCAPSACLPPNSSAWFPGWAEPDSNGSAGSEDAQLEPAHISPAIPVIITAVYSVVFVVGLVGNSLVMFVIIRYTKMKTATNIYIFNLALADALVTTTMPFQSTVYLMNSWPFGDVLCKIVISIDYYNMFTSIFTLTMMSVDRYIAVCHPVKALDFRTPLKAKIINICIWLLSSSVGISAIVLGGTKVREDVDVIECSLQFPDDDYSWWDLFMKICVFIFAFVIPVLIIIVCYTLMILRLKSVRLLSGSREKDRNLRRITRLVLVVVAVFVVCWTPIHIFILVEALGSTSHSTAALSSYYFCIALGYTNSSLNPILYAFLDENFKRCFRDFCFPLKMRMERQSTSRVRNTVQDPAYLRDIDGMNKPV
Chain of Delta-type opioid receptor (Rattus norvegicus) (P33533 whole entry): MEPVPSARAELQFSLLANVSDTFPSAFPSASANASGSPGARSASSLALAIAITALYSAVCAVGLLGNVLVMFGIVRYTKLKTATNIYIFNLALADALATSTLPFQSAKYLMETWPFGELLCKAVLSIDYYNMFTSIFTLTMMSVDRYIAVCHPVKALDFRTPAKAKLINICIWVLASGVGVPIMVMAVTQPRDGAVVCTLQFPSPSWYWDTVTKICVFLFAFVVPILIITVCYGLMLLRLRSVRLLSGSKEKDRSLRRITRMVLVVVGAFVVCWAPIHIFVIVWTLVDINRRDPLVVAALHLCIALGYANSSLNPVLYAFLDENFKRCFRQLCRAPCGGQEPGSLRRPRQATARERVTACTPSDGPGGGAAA
Chain of Mu-type opioid receptor (Rattus norvegicus) (P33535 whole entry): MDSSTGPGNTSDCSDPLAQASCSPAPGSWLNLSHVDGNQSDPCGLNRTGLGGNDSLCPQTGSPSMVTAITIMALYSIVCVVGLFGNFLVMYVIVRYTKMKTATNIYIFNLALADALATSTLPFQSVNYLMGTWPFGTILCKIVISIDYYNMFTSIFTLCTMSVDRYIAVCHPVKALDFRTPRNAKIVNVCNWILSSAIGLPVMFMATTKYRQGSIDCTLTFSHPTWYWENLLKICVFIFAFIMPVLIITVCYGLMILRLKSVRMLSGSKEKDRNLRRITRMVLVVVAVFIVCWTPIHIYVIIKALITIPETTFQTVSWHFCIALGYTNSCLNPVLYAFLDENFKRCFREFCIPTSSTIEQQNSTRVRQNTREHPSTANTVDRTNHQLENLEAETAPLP

Row | SMILES | Efficacy [1] | Ke [2] [nM] | Efficacy [3] [%] | Efficacy [4] | Activity (Mus musculus [5]) | Activity (Mus musculus [6]) | Activity (Mus musculus [7]) [%] | Activity (Mus musculus [8]) | Activity (Mus musculus [9]) | Activity (Mus musculus [10]) | Activity (Mus musculus [11])
1 | Cc1cc(O)cc(C)c1C[C@H](N)C(=O)N[C@@H]1CSCCSC(C)(C)[C@H](C(=O)O)NC(=O)C2(Cc3ccccc3C2)NC1=O (H-[Dmt][dC][Aic][dPen]-OH; linker 2-4 via CH2CH2) | inactive | 4.4 | 59 | inactive | – | – | – | – | – | – | –
2 | Cc1cc(O)cc(C)c1C[C@H](N)C(=O)N[C@@H]1CSCCSC(C)(C)[C@H](C(=O)N[C@@H](CO[C@@H]2O[C@H](CO)[C@@H](O)[C@H](O)[C@H]2O)C(N)=O)NC(=O)C2(Cc3ccccc3C2)NC1=O (H-[Dmt][dC][Aic][dPen]S(βGlc)-NH2; linker 2-4 via CH2CH2) | inactive | 6.1 | – | inactive | Active | inactive | 80 | Active | inactive | Dose-dependent effect | Active
3 | Cc1cc(O)cc(C)c1C[C@H](N)C(=O)N[C@@H]1CSCCSC(C)(C)[C@H](C(=O)N[C@@H](CO)C(=O)O)NC(=O)C2(Cc3ccccc3C2)NC1=O (H-[Dmt][dC][Aic][dPen]S-OH; linker 2-4 via CH2CH2) | inactive | – | – | inactive | – | – | – | – | – | – | –
4 | Cc1cc(O)cc(C)c1C[C@H](N)C(=O)N[C@@H]1CSCCSC(C)(C)[C@H](C(=O)N[C@@H](CO)C(N)=O)NC(=O)C2(Cc3ccccc3C2)NC1=O (H-[Dmt][dC][Aic][dPen]S-NH2; linker 2-4 via CH2CH2) | inactive | – | – | inactive | – | – | – | – | – | – | –

Source: ChEMBL document CHEMBL3232873, “Development of a bioavailable μ opioid receptor (MOPr) agonist, δ opioid receptor (DOPr) antagonist peptide that evokes antinociception without development of acute tolerance” (J Med Chem, 2014)
